Measured values published in ChEMBL document CHEMBL1121573, “2-(Aminomethyl)phenols, a new class of saluretic agents. 1. Effects of nuclear substitution” (J Med Chem, 1980).

Each compound was assayed on Canis familiaris (assay: Compound administered intravenously was evaluated for salidiuretic activity measured as sodium ion excretion in Dog; Value ranges from 100-249). Conditions: in vivo, iv.
Assay type: ADME, organism-based, Canis lupus familiaris, Urine
How it was run: (§1)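 Conditioned female mongrel dogs, postabsorptive, water-loaded (500 mL po) 1 h before sodium pentobarbital anesthesia (30 mg/kg iv). Bladder catheter; creatinine 4 g sc; phosphate–mannitol buffer pH 7.4 infused (3.0 mL/min) throughout. […] Urine Na+ measured; response scored 0–6.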

Row | Diuretic activity | SMILES
1 | 100 | Cc1c(Cl)cc(C(C)C)c(O)c1CN.Cl
2 | 100 | CCOC(=O)c1cc(Cl)c(O)c(CN)c1.Cl

These compounds were tested on Canis familiaris (assay: Compound administered intravenously was evaluated for salidiuretic activity measured as sodium ion excretion in Dog; Value ranges from 100-299). Conditions: in vivo, iv.
Assay type: ADME, organism-based, Canis lupus familiaris, Urine
How it was run: as §1

Row | Diuretic activity | SMILES
3 | 100 | COc1cc(O)c(CN)c(OC)c1Cl.Cl
4 | 100 | Cc1cc(O)c(CN)c(C)c1Cl.Cl
